In ChEMBL document CHEMBL1153223, “One pot synthesis and SAR of some novel 3-substituted 5,6-diphenyl-1,2,4-triazines as antifungal agents” (2010):
In brackets after ≈: the same amount, converted by molar mass. Activity calls are given as the source filed them. The rule behind the calls is not given here.

What was measured:
[1] = test system: Aspergillus flavus; assay: Antifungal activity against Aspergillus flavus NCIM 539 by standard agar plate method; format: functional
Outline: (§1)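 Read-out was the minimum inhibitory concentration (MIC) on agar plates, with miconazole and fluconazole run as reference antifungal standards.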

[2] = test system: Aspergillus niger; assay: Antifungal activity against Aspergillus niger NCIM 1196 by standard agar plate method; format: functional; outline: as §1
[3] = test system: Fusarium oxysporum; assay: Antifungal activity against Fusarium oxysporum NCIM 1332 by standard agar plate method; format: functional; outline: as §1
[4] = test system: Candida albicans; assay: Antifungal activity against Candida albicans NCIM 347 by standard agar plate method; format: functional; outline: as §1
[5] = test system: Cryptococcus neoformans; assay: Antifungal activity against Cryptococcus neoformans NCIM 576 by standard agar plate method; format: functional; outline: as §1
[6] = test system: Cryptococcus neoformans; assay: Antifungal activity against Cryptococcus neoformans NCIM 576 up to 200 ug/mL by standard agar plate method; format: functional, organism-based; outline: as §1
[7] = test system: Aspergillus niger; assay: Antifungal activity against Aspergillus niger NCIM 1196 up to 200 ug/mL by standard agar plate method; format: functional, organism-based; outline: as §1
[8] = test system: Aspergillus flavus; assay: Antifungal activity against Aspergillus flavus NCIM 539 up to 200 ug/mL by standard agar plate method; format: functional, organism-based; outline: as §1
[9] = test system: Fusarium oxysporum; assay: Antifungal activity against Fusarium oxysporum NCIM 1332 up to 200 ug/mL by standard agar plate method; format: functional, organism-based; outline: as §1

SMILES	MIC [1]	MIC [2]	MIC [3]	MIC [4]	MIC [5]	MIC [6]	MIC [7]	MIC [8]	MIC [9]
OC(Cn1cncn1)(Cn1cncn1)c1ccc(F)cc1F [FLUCONAZOLE]	5 µg/mL (≈ 16.3 µM)	10 µg/mL (≈ 32.7 µM)	5 µg/mL (≈ 16.3 µM)	5 µg/mL (≈ 16.3 µM)	5 µg/mL (≈ 16.3 µM)	–	–	–	–
CS(=O)(=O)N1CCC(n2cc(-c3nnc(-c4ccccc4)c(-c4ccccc4)n3)nn2)CC1	30 µg/mL (≈ 65 µM)	–	60 µg/mL (≈ 130 µM)	50 µg/mL (≈ 108 µM)	–	inactive	inactive	–	–
c1ccc(CN2CCC(n3cc(-c4nnc(-c5ccccc5)c(-c5ccccc5)n4)nn3)CC2)cc1	–	95 µg/mL (≈ 201 µM)	60 µg/mL (≈ 127 µM)	40 µg/mL (≈ 84.5 µM)	–	inactive	–	inactive	–
CCC(=O)N1CCC(n2cc(-c3nnc(-c4ccccc4)c(-c4ccccc4)n3)nn2)CC1	20 µg/mL (≈ 45.5 µM)	20 µg/mL (≈ 45.5 µM)	50 µg/mL (≈ 114 µM)	50 µg/mL (≈ 114 µM)	–	inactive	–	–	–
O=C(c1ccc(Cl)cc1)N1CCC(n2cc(-c3nnc(-c4ccccc4)c(-c4ccccc4)n3)nn2)CC1	15 µg/mL (≈ 28.7 µM)	12.5 µg/mL (≈ 23.9 µM)	25 µg/mL (≈ 47.9 µM)	25 µg/mL (≈ 47.9 µM)	30 µg/mL (≈ 57.5 µM)	–	–	–	–
c1ccc(-c2nnc(-c3cn(C4CCNCC4)nn3)nc2-c2ccccc2)cc1	37.5 µg/mL (≈ 97.8 µM)	42.5 µg/mL (≈ 111 µM)	40 µg/mL (≈ 104 µM)	30 µg/mL (≈ 78.2 µM)	45 µg/mL (≈ 117 µM)	–	–	–	–
Clc1ccc(COC(Cn2ccnc2)c2ccc(Cl)cc2Cl)c(Cl)c1 (stereo not given) [MICONAZOLE]	12.5 µg/mL (≈ 30 µM)	12.5 µg/mL (≈ 30 µM)	25 µg/mL (≈ 60.1 µM)	25 µg/mL (≈ 60.1 µM)	25 µg/mL (≈ 60.1 µM)	–	–	–	–
CC(C)(C)OC(=O)N1CCC(n2cc(-c3nnc(-c4ccccc4)c(-c4ccccc4)n3)nn2)CC1	55 µg/mL (≈ 114 µM)	–	–	70 µg/mL (≈ 145 µM)	100 µg/mL (≈ 207 µM)	–	inactive	–	inactive
O=C(c1ccccc1)N1CCC(n2cc(-c3nnc(-c4ccccc4)c(-c4ccccc4)n3)nn2)CC1	17.5 µg/mL (≈ 35.9 µM)	15 µg/mL (≈ 30.8 µM)	30 µg/mL (≈ 61.5 µM)	30 µg/mL (≈ 61.5 µM)	55 µg/mL (≈ 113 µM)	–	–	–	–
CN1CCC(n2cc(-c3nnc(-c4ccccc4)c(-c4ccccc4)n3)nn2)CC1	17.5 µg/mL (≈ 44 µM)	12.5 µg/mL (≈ 31.4 µM)	30 µg/mL (≈ 75.5 µM)	25 µg/mL (≈ 62.9 µM)	25 µg/mL (≈ 62.9 µM)	–	–	–	–
CCN1CCC(n2cc(-c3nnc(-c4ccccc4)c(-c4ccccc4)n3)nn2)CC1	12.5 µg/mL (≈ 30.4 µM)	12.5 µg/mL (≈ 30.4 µM)	25 µg/mL (≈ 60.8 µM)	25 µg/mL (≈ 60.8 µM)	35 µg/mL (≈ 85.1 µM)	–	–	–	–
CCCC(=O)N1CCC(n2cc(-c3nnc(-c4ccccc4)c(-c4ccccc4)n3)nn2)CC1	35 µg/mL (≈ 77.2 µM)	40 µg/mL (≈ 88.2 µM)	65 µg/mL (≈ 143 µM)	62.5 µg/mL (≈ 138 µM)	75 µg/mL (≈ 165 µM)	–	–	–	–
CC(=O)N1CCC(n2cc(-c3nnc(-c4ccccc4)c(-c4ccccc4)n3)nn2)CC1	20 µg/mL (≈ 47 µM)	20 µg/mL (≈ 47 µM)	40 µg/mL (≈ 94 µM)	35 µg/mL (≈ 82.3 µM)	–	inactive	–	–	–
Cc1ccc(S(=O)(=O)N2CCC(n3cc(-c4nnc(-c5ccccc5)c(-c5ccccc5)n4)nn3)CC2)cc1	35 µg/mL (≈ 65.1 µM)	47.5 µg/mL (≈ 88.3 µM)	100 µg/mL (≈ 186 µM)	90 µg/mL (≈ 167 µM)	150 µg/mL (≈ 279 µM)	–	–	–	–
